In ChEMBL document CHEMBL2016463, “A Novel (18)F-Labeled Imidazo[2,1-b]benzothiazole (IBT) for High-Contrast PET Imaging of β-Amyloid Plaques” (ACS Med Chem Lett, 2011):
One block for each compound: values may come before it. The source made the active and inactive calls. No cut-off for these calls is given here.

Experiments:
[1] = system: Brain; assay: Ratio of drug uptake in Alzheimer's disease patient brain to healthy human brain; format: ADME, tissue-based; details: in vivo
[2] = Metabolic stability in Balb-C mouse blood at 21 to 32 MBq, iv after 30 mins by gamma counting; format: ADME, organism-based; details: read-out: Stability
How it was run: (§1)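 Balb-C mice were sampled for blood and brain tissue at 10 and 30 min pi. Radioactivity speciation is given as % intact tracer.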

[3] = Metabolic stability in Balb-C mouse brain at 21 to 32 MBq, iv after 30 mins by gamma counting; format: ADME, organism-based; details: read-out: Stability; how it was run: as §1
[4] = system: Cortex; assay: Drug uptake in APP/PS1 Alzheimer's disease mouse brain cortex at 13.5 MBq at 45 mins postinjection by uPET/CT analysis relative to control; format: ADME, organism-based; details: in vivo, 0.75 h
How it was run: (§2)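 Multimodal study of one 25-month-old APP/PS1 Tg mouse, with a 28-month-old control. Tail-vein coinjection of 18F tracer plus [3H]-reference: 13.5 + 4.0 MBq (Tg) or 10.0 + 3.7 MBq (control). Mice underwent µPET/CT for 45 min in list mode and were killed at 45 min. Ex vivo work included regional brain biodistribution and dual-label (3H/18F) digital autoradiography on 12 µm axial sections.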

[5] = Metabolic stability in Balb-C mouse blood at 21 to 32 MBq, iv after 10 mins by gamma counting; format: ADME, organism-based; details: read-out: Stability; how it was run: as §1
[6] = molecular target: T1, Amyloid-beta precursor protein (Homo sapiens, UniProt P05067); assay: Displacement of [3H]Pittsburgh compound B from human Abeta1-42 after 3 hrs by liquid scintillation counting
T1 sequence (P05067 whole entry): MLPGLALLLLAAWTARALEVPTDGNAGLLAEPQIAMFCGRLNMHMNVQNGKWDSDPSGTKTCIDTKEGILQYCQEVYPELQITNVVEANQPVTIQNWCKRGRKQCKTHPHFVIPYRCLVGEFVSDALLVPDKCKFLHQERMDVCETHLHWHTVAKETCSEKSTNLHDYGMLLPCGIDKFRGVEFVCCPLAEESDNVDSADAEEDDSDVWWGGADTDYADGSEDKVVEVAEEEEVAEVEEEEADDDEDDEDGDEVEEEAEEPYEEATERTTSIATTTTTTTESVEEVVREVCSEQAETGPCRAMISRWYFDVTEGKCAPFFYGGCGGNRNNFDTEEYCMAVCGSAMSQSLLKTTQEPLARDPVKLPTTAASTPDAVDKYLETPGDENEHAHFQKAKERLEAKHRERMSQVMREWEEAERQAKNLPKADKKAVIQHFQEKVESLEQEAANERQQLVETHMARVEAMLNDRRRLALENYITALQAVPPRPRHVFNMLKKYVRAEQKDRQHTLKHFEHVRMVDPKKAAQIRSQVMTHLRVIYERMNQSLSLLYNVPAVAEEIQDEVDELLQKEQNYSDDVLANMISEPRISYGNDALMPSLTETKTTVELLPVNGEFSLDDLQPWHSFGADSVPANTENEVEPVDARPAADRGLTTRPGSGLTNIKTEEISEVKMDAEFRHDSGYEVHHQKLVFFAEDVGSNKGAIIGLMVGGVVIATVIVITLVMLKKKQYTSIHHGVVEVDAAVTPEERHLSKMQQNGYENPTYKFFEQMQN

[7] = system: Brain; assay: Drug uptake in Balb-C mouse brain at 4 to 6 MBq, iv after 30 mins by gamma counting relative to [11C]Pittsburgh compound B; format: ADME, organism-based; details: in vivo, 0.5 h
How it was run: (§3)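 Male Balb-C mice received tracer or [11C] reference. Brain uptake was measured at 5 and 30 min pi and reported as mean ± SD, n ≥ 4.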

[8] = system: Cortex; assay: Drug uptake in APP/PS1 Alzheimer's disease mouse brain cortex at 13.5 MBq at 45 mins postinjection by dual label autoradiography relative to control; format: ADME, organism-based; details: in vivo, 0.75 h; how it was run: as §2
[9] = system: Brain; assay: Drug uptake in Balb-C mouse brain at 4 to 6 MBq, iv after 5 mins by gamma counting relative to [11C]Pittsburgh compound B; format: ADME, organism-based; details: in vivo; how it was run: as §3
[10] = Metabolic stability in Balb-C mouse brain at 21 to 32 MBq, iv after 10 mins by gamma counting; format: ADME, organism-based; details: read-out: Stability; how it was run: as §1
[11] = molecular target: T1, Amyloid-beta precursor protein; assay: Displacement of [3H]Pittsburgh compound B from human Abeta1-40 after 3 hrs by liquid scintillation counting
[12] = system: Brain; assay: Drug uptake in APP/PS1 Alzheimer's disease mouse brain cortex at 11.7 +/- 4.1 MBq at 36 to 45 mins postinjection by uPET analysis relative to control; format: ADME, organism-based; details: in vivo
How it was run: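 APP/PS1 (homozygous) Tg mice, 24.0 ± 0.4 months old (n = 7), and age-matched C57B6/J controls, 25 ± 2 months old (n = 3). Each mouse got a single bolus of 18F tracer: 11.7 ± 4.1 MBq for Tg, 11.5 ± 3.4 MBq for controls. Images are µPET frames summed over 36–45 min pi, with CT overlaid on an MRI template. Cortical and cerebellar VOI TACs and cortex/cerebellum ratios were derived.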

[13] = system: Cortex; assay: Binding affinity to amyloid beta plaque in APP/PS1 Alzheimer's disease mouse brain cortex at 13.5 MBq after 45 mins postinjection by immunohistochemistry analysis relative to control; format: functional, organism-based; design: dose or concentration left out as unconfirmed; details: tested as the 18F-labelled form
[14] = system: Cortex; assay: Binding affinity to amyloid beta plaque in APP/PS1 Alzheimer's disease mouse brain cortex at 4 MBq after 45 mins postinjection by immunohistochemistry analysis relative to control; format: functional, organism-based; design: dose or concentration left out as unconfirmed; details: tested as the 3H-labelled form
[15] = system: Cortex; assay: Drug uptake in APP/PS1 Alzheimer's disease mouse brain cortex at 4 MBq at 45 mins postinjection by uPET/CT analysis relative to control; format: ADME, organism-based; details: in vivo, 0.75 h; how it was run: as §2
[16] = system: Cortex; assay: Drug uptake in APP/PS1 Alzheimer's disease mouse brain cortex at 4 MBq at 45 mins postinjection by dual label autoradiography relative to control; format: ADME, organism-based; details: in vivo, 0.75 h; how it was run: as §2

SMILES: CNc1ccc(/C=C/c2ccc(OCCOCCOCC[18F])cc2)cc1 [FLORBETABEN F18]
Ratio [1]: 1.5

SMILES: CNc1ccc(-c2nc3ccc(O)cc3s2)cc1
Activity [14]: Active

SMILES: [3H]Oc1ccc2nc(-c3ccc(NC)cc3)sc2c1
Drug uptake [15]: Active
Drug uptake [16]: Active

Second part, the compound after the results:

remaining at 0.5 h [2]: 5%
remaining at 0.5 h [3]: 88%
Drug uptake [4]: Active
remaining at 10 min [5]: 12%
Ki [6]: 3.2 nM
Drug uptake [7]: Active
Drug uptake [8]: Active
Drug uptake [9]: Active
remaining at 10 min [10]: 92%
Ki [11]: 2.1 nM
Drug uptake [12]: Active
SMILES: CNc1ccc(-c2cn3c(n2)sc2cc(OCC[18F])ccc23)cc1

Activity [13]: Active
SMILES: CNc1ccc(-c2cn3c(n2)sc2cc(OCCF)ccc23)cc1

Ratio [1]: 1.3
SMILES: CC(=C(C#N)C#N)c1ccc2cc(N(C)CC[18F])ccc2c1

Drug uptake [7]: Active
Drug uptake [9]: Active
SMILES: [11CH3]Nc1ccc(-c2nc3ccc(O)cc3s2)cc1 [PITTSBURGH COMPOUND B]
